pEC50: −log10 of the molar value. Calls of active or inactive are those of the source. No cut-off for these calls is given here.
Legend:
L6 [1] = assay: Induction of glucose uptake in rat L6 cells pulsed with C14-deoxy glucose at 10 uM after 24 hrs in presence of insulin relative to control; format: functional
Procedure, shortened: (§1)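 L6 rat skeletal muscle cells grown in MEM alpha with 10% serum, differentiated at confluence in 2% serum, then serum-starved. Treated overnight; after 24 h, pulsed 10 min with 14C-deoxyglucose in presence of insulin. Uptake read by scintillation after lysis with Microscint PS.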

L6 [2] = assay: Induction of glucose uptake in rat L6 cells pulsed with C14-deoxy glucose after 24 hrs in presence of insulin; format: functional, cell-based; details: L6, 24 h; procedure, shortened: as §1
[3] = target: T1, Peroxisome proliferator-activated receptor gamma (Homo sapiens) (UniProt P37231); assay: Transactivation of GAL4 DNA binding domain-fused human PPAR-gamma ligand binding domain transfected in African green monkey CV1 cells after 24 hrs by luciferase reporter gene assay; format: cell-based; details: CV-1
T1 sequence (whole entry): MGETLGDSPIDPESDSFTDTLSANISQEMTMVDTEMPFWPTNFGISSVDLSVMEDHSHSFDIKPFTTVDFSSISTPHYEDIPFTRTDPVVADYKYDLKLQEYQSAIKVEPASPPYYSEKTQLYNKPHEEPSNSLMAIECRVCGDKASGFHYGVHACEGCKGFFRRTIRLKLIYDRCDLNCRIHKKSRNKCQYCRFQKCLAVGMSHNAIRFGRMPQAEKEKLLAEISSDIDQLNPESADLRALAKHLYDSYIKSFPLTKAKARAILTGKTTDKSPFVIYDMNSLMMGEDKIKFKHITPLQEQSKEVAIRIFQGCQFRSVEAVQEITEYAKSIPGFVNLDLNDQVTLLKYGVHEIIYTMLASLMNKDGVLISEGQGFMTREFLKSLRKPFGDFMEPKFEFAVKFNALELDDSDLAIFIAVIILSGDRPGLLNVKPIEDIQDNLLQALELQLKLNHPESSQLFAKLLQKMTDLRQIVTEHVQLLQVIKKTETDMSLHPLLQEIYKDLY
Procedure, shortened: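 CV-1 cells seeded at 25,000 cells/well, incubated overnight, then transiently co-transfected (Lipofectamine 2000) with Gal4-element luciferase reporter and GAL4 DBD–PPAR-γ LBD plasmid. Compounds added 6 h post-transfection for 24 h, then luminescence read. Values expressed as % of 1 µM rosiglitazone response (set as 100%). Triplicates, repeated twice.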

Row | Activity [3] | SMILES | fold change (FC) (L6 [1]) | pEC50 (L6 [2]) | Activity (L6 [1])
1 | – | Cc1sc(NC(=O)Cc2nn(C)c(=O)c3ccccc23)nc1-c1ccccc1 | 3.4 | 8.00 | –
2 | 1% | COc1ccc(-c2nc(NC(=O)Cc3nn(C)c(=O)c4ccccc34)sc2C)cc1 | 2.9 | 8.05 | –
3 | – | COc1ccc2c(oc3ccccc32)c1NC(=O)Cc1nn(C)c(=O)c2ccccc12 | 1.3 | – | –
4 | – | O=C(Cc1n[nH]c(=O)c2ccccc12)Nc1nc(-c2ccccc2)cs1 | 1.8 | 7.40 | –
5 | – | Cn1nc(CC(=O)Nc2nc(-c3ccccc3)c(C(=O)O)s2)c2ccccc2c1=O | 1.3 | – | –
6 | – | COC(=O)CCCCC(=O)N(C)c1nc(-c2ccccc2)cs1 | 1.2 | – | –
7 | – | NNC(=O)Cc1n[nH]c(=O)c2ccccc12 | – | – | inactive
8 | – | Cc1sc(NC(=O)Cc2nn(C)c(=O)c3ccccc23)nc1-c1ccc(Br)cc1 | 3.4 | 8.52 | –
9 | – | Cn1nc(CC(=O)Nc2ncc(-c3ccccc3)c(=O)[nH]2)c2ccccc2c1=O | 1.9 | 5.13 | –
10 | – | Cn1nc(CC(=O)Nc2nc(-c3ccc(Br)cc3)cs2)c2ccccc2c1=O | 3.6 | 7.00 | –
11 | – | CCOC(=O)Cc1nn(CC(=O)c2ccccc2)c(=O)c2ccccc12 | 1.1 | – | –
12 | – | CCOC(=O)Cc1nnc(O)c2ccccc12 | – | – | inactive
13 | – | CCOC(=O)c1sc(NC(=O)Cc2nn(C)c(=O)c3ccccc23)nc1-c1ccccc1 | 1.3 | – | –
14 | – | Cn1nc(CC(=O)NCc2n[nH]c(=O)c3ccccc23)c2ccccc2c1=O | 0.8 | – | –
15 | – | Cn1nc(CC(=O)Nc2ccc(Cl)c(C(F)(F)F)c2)c2ccccc2c1=O | 2 | 5.59 | –
16 | – | O=C(Cc1nn(CCO)c(=O)c2ccccc12)Nc1nc(-c2ccccc2)cs1 | 0.8 | – | –
17 | – | CN(C(=O)CCCCC(=O)O)c1nc(-c2ccccc2)cs1 | 0.9 | – | –
18 | – | CN(CCOc1ccc(CC2SC(=O)NC2=O)cc1)c1ccccn1 (centres undefined) [ROSIGLITAZONE] | 1.8 | 5.35 | –
19 | – | Cn1nc(CC(=O)Nc2nccc3ccccc23)c2ccccc2c1=O | 4.9 | 6.77 | –

Row | Activity [3] | SMILES | fold change (FC) (L6 [1]) | pEC50 (L6 [2]) | Activity (L6 [1])
20 | – | CN(C(=O)Cc1nn(C)c(=O)c2ccccc12)c1nc(-c2ccccc2)cs1 | 1.8 | 5.22 | –
21 | – | Nc1nc(-c2ccccc2)cs1 | – | – | inactive
22 | – | Cn1nc(CC(=O)Nc2nccc(=O)[nH]2)c2ccccc2c1=O | 1.2 | – | –
23 | – | O=C(Cc1n[nH]c(=O)c2ccccc12)NNC(=O)c1nc(-c2ccccc2)cs1 | 0.9 | – | –
24 | – | CCOC(=O)c1sc(NC(=O)Cc2nn(C)c(=O)c3ccccc23)nc1C | 0.9 | 7.40 | –
25 | – | Cn1nc(CC(=O)Nc2nc(-c3ccc(C(F)(F)F)cc3)cs2)c2ccccc2c1=O | 3.2 | – | –
26 | – | Cn1nc(CC(=O)Nc2nc(-c3ccc(F)cc3)cs2)c2ccccc2c1=O | 2.7 | – | –
27 | – | CCOC(=O)CN(C(=O)Cc1nn(C)c(=O)c2ccccc12)c1nc(-c2ccccc2)cs1 | 1.9 | 6.55 | –
28 | – | O=C(O)Cc1nnc(O)c2ccccc12 | – | – | inactive
29 | – | O=C(O)CCCCC(=O)Nc1nc(-c2ccccc2)cs1 | – | – | inactive
30 | – | Cn1nc(CC(=O)Nc2ncc(-c3ccccc3)s2)c2ccccc2c1=O | 1.6 | – | –
31 | – | Cn1nc(CC(=O)Nc2nc(-c3ccccc3O)cs2)c2ccccc2c1=O | 1.3 | – | –
32 | – | Cn1nc(CC(=O)Nc2nc(-c3ccc(Cl)cc3)cs2)c2ccccc2c1=O | 3.4 | – | –
33 | – | Cn1nc(CC(=O)Nc2nccs2)c2ccccc2c1=O | 1.7 | 6.92 | –
34 | – | Cn1nc(CC(=O)Nc2cc(-c3ccc(F)cc3)on2)c2ccccc2c1=O | 1.3 | – | –
35 | – | CCc1oc(NC(=O)Cc2nn(C)c(=O)c3ccccc23)nc1-c1ccccc1 | 1 | – | –
36 | – | Cn1nc(CC(=O)NC23CC4CC(CC(O)(C4)C2)C3)c2ccccc2c1=O | 0.7 | – | –
37 | 0.3% | Cn1nc(CC(=O)Nc2nc(-c3ccccc3)cs2)c2ccccc2c1=O | 1.8 | 7.15 | –
38 | – | O=C(O)Cc1nn(CC(=O)c2ccccc2)c(=O)c2ccccc12 | 0.9 | – | –
